Source: ChEMBL document CHEMBL1127395, “Synthesis and antimicrobial activity of novel 3-[(aminopyrimidiniumyl)thio]methyl cephalosporins” (1994)
≈ marks a conversion by molar mass, not a printed value.

How the values were obtained:
Serratia marcescens = assay: In vitro minimum inhibitory concentration for Serratia marcescens (ATCC-27117) by agar dilution method; type: functional; details: Serratia marcescens; read-out: MIC
Procedure, shortened: (§1)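 Two-fold serial dilutions of each compound dispersed in Mueller-Hinton agar; plates spot-inoculated with 2 μL of standard test strain at 10^7 CFU/mL, incubated 37 °C for 20 h; MIC read as lowest concentration inhibiting growth.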

[1] = tested on: Staphylococcus epidermidis; assay: In vitro minimum inhibitory concentration for Staphylococcus epidermidis (ATCC-12228) by agar dilution method; type: functional; details: Staphylococcus epidermidis; read-out: MIC; procedure, shortened: as §1
Escherichia coli = assay: In vitro minimum inhibitory concentration for Escherichia coli (ATCC-10536) by agar dilution method; type: functional; details: Escherichia coli; read-out: MIC; procedure, shortened: as §1
Proteus vulgaris = assay: In vitro minimum inhibitory concentration for Proteus vulgaris (ATCC-6059) by agar dilution method; type: functional; details: Proteus vulgaris; read-out: MIC; procedure, shortened: as §1
Klebsiella aerogenes = assay: In vitro minimum inhibitory concentration for Enterobacter aerogenes (ATCC-29751) by agar dilution method; type: functional; details: Klebsiella aerogenes; read-out: MIC; procedure, shortened: as §1
Staphylococcus aureus = assay: In vitro minimum inhibitory concentration for Staphylococcus aureus (ATCC 6538p) by agar dilution method; type: functional; details: Staphylococcus aureus, ATCC 6538p; read-out: MIC; procedure, shortened: as §1
Pseudomonas aeruginosa [2] = assay: In vitro minimum inhibitory concentration for Pseudomonas aeruginosa (ATCC 10145) by agar dilution method; type: functional; procedure, shortened: as §1
Pseudomonas aeruginosa [3] = assay: In vitro minimum inhibitory concentration for Pseudomonas aeruginosa (ATCC-27853) by agar dilution method; type: functional; details: Pseudomonas aeruginosa; read-out: MIC; procedure, shortened: as §1
Enterobacter cloacae = assay: In vitro minimum inhibitory concentration for Enterobacter cloacae (ATCC-27508) by agar dilution method; type: functional; details: Enterobacter cloacae; read-out: MIC; procedure, shortened: as §1
Salmonella typhimurium = assay: In vitro minimum inhibitory concentration for Salmonella Typhimurium (ATCC-14028) by agar dilution method; type: functional, Salmonella enterica subsp. enterica serovar Typhimurium; details: Salmonella enterica; read-out: MIC; procedure, shortened: as §1
Klebsiella pneumoniae = assay: In vitro minimum inhibitory concentration for Klebsiella pneumoniae (ATCC-10031) by agar dilution method; type: functional; details: Klebsiella pneumoniae; read-out: MIC
Citrobacter freundii = assay: In vitro minimum inhibitory concentration for Citrobacter freundii (ATCC-8090) by agar dilution method; type: functional; details: Citrobacter freundii; read-out: MIC; procedure, shortened: as §1

Row | Compound | MIC (Serratia marcescens) | MIC [1] | MIC (Escherichia coli) | MIC (Proteus vulgaris) | MIC (Klebsiella aerogenes) | MIC (Staphylococcus aureus) | MIC (Pseudomonas aeruginosa [2]) | MIC (Pseudomonas aeruginosa [3]) | MIC (Enterobacter cloacae) | MIC (Salmonella typhimurium) | MIC (Klebsiella pneumoniae) | MIC (Citrobacter freundii)
1 | CN(C)c1cc2n(C)cc[n+]2c(SCC2=C(C(=O)[O-])N3C(=O)C(NC(=O)/C(=N\OC(C)(C)C(=O)O)c4cnc(N)s4)C3SC2)n1 (stereo not given) | 0.5 µg/mL (≈ 0.74 µM) | 1 µg/mL (≈ 1.48 µM) | 0.13 µg/mL (≈ 0.192 µM) | 0.25 µg/mL (≈ 0.37 µM) | 4 µg/mL (≈ 5.92 µM) | 2 µg/mL (≈ 2.96 µM) | 8 µg/mL (≈ 11.8 µM) | 4 µg/mL (≈ 5.92 µM) | 0.06 µg/mL (≈ 0.0888 µM) | 0.5 µg/mL (≈ 0.74 µM) | 0.13 µg/mL (≈ 0.192 µM) | 0.25 µg/mL (≈ 0.37 µM)
2 | Cn1c(O)c[n+]2c(SCC3=C(C(=O)[O-])N4C(=O)C(NC(=O)/C(=N\OC(C)(C)C(=O)O)c5cnc(N)s5)C4SC3)nc(N)cc12 (stereo not given) | 0.5 µg/mL (≈ 0.753 µM) | 4 µg/mL (≈ 6.03 µM) | 0.13 µg/mL (≈ 0.196 µM) | 0.06 µg/mL (≈ 0.0904 µM) | 4 µg/mL (≈ 6.03 µM) | 16 µg/mL (≈ 24.1 µM) | 4 µg/mL (≈ 6.03 µM) | 4 µg/mL (≈ 6.03 µM) | 0.03 µg/mL (≈ 0.0452 µM) | 0.5 µg/mL (≈ 0.753 µM) | 0.13 µg/mL (≈ 0.196 µM) | 0.25 µg/mL (≈ 0.377 µM)
3 | CC(C)(O/N=C(\C(=O)NC1C(=O)N2C(C(=O)[O-])=C(CSc3nc(N)cc(N)[n+]3-c3ccc(O)cc3)CSC12)c1cnc(N)s1)C(=O)O (stereo not given) | 0.5 µg/mL (≈ 0.712 µM) | 2 µg/mL (≈ 2.85 µM) | 0.25 µg/mL (≈ 0.356 µM) | 0.13 µg/mL (≈ 0.185 µM) | 2 µg/mL (≈ 2.85 µM) | 4 µg/mL (≈ 5.7 µM) | 2 µg/mL (≈ 2.85 µM) | 1 µg/mL (≈ 1.42 µM) | 0.06 µg/mL (≈ 0.0855 µM) | 0.5 µg/mL (≈ 0.712 µM) | 0.13 µg/mL (≈ 0.185 µM) | 0.25 µg/mL (≈ 0.356 µM)
4 | CCn1cc[n+]2c(SCC3=C(C(=O)[O-])N4C(=O)C(NC(=O)/C(=N\OC(C)(C)C(=O)O)c5cnc(N)s5)C4SC3)nc(N)cc12 (stereo not given) | 0.13 µg/mL (≈ 0.196 µM) | 2 µg/mL (≈ 3.02 µM) | 0.06 µg/mL (≈ 0.0907 µM) | 0.06 µg/mL (≈ 0.0907 µM) | 2 µg/mL (≈ 3.02 µM) | 4 µg/mL (≈ 6.04 µM) | 4 µg/mL (≈ 6.04 µM) | 2 µg/mL (≈ 3.02 µM) | 0.02 µg/mL (≈ 0.0302 µM) | 0.13 µg/mL (≈ 0.196 µM) | 0.06 µg/mL (≈ 0.0907 µM) | 0.06 µg/mL (≈ 0.0907 µM)
5 | Cc1cc(C)nc(SCC2=C(C(=O)O)N3C(=O)C(NC(=O)/C(=N\OC(C)(C)C(=O)O)c4cnc(N)s4)C3SC2)n1 (stereo not given) | 2 µg/mL (≈ 3.29 µM) | 8 µg/mL (≈ 13.2 µM) | 0.5 µg/mL (≈ 0.823 µM) | 0.25 µg/mL (≈ 0.411 µM) | 8 µg/mL (≈ 13.2 µM) | 32 µg/mL (≈ 52.7 µM) | 64 µg/mL (≈ 105 µM) | 32 µg/mL (≈ 52.7 µM) | 0.5 µg/mL (≈ 0.823 µM) | 4 µg/mL (≈ 6.58 µM) | 0.5 µg/mL (≈ 0.823 µM) | 0.5 µg/mL (≈ 0.823 µM)
6 | CC(C)(O/N=C(\C(=O)NC1C(=O)N2C(C(=O)O)=C(CSc3nccc(O)n3)CSC12)c1cnc(N)s1)C(=O)O (stereo not given) | 16 µg/mL (≈ 26.9 µM) | > 128 µg/mL | 8 µg/mL (≈ 13.4 µM) | 2 µg/mL (≈ 3.36 µM) | 32 µg/mL (≈ 53.7 µM) | > 128 µg/mL | > 128 µg/mL | > 128 µg/mL | 4 µg/mL (≈ 6.72 µM) | 64 µg/mL (≈ 107 µM) | 8 µg/mL (≈ 13.4 µM) | 8 µg/mL (≈ 13.4 µM)
7 | CC(C)(O/N=C(\C(=O)NC1C(=O)N2C(C(=O)[O-])=C(CSc3nc(N)cc(N)[n+]3C3CC3)CSC12)c1cnc(N)s1)C(=O)O (stereo not given) | 0.25 µg/mL (≈ 0.385 µM) | 2 µg/mL (≈ 3.08 µM) | 0.13 µg/mL (≈ 0.2 µM) | 0.13 µg/mL (≈ 0.2 µM) | 2 µg/mL (≈ 3.08 µM) | 4 µg/mL (≈ 6.16 µM) | 4 µg/mL (≈ 6.16 µM) | 2 µg/mL (≈ 3.08 µM) | 0.03 µg/mL (≈ 0.0462 µM) | 0.5 µg/mL (≈ 0.77 µM) | 0.06 µg/mL (≈ 0.0923 µM) | 0.13 µg/mL (≈ 0.2 µM)
8 | Cc1ccc(-[n+]2c(N)cc(N)nc2SCC2=C(C(=O)[O-])N3C(=O)C(NC(=O)/C(=N\OC(C)(C)C(=O)O)c4cnc(N)s4)C3SC2)c(C)c1 (stereo not given) | 2 µg/mL (≈ 2.8 µM) | 2 µg/mL (≈ 2.8 µM) | 0.5 µg/mL (≈ 0.7 µM) | 0.25 µg/mL (≈ 0.35 µM) | 2 µg/mL (≈ 2.8 µM) | 4 µg/mL (≈ 5.6 µM) | 8 µg/mL (≈ 11.2 µM) | 2 µg/mL (≈ 2.8 µM) | 0.13 µg/mL (≈ 0.182 µM) | 2 µg/mL (≈ 2.8 µM) | 0.13 µg/mL (≈ 0.182 µM) | 2 µg/mL (≈ 2.8 µM)
9 | C[n+]1cc(Cc2ccccc2)c(N)nc1SCC1=C(C(=O)[O-])N2C(=O)C(NC(=O)/C(=N\OC(C)(C)C(=O)O)c3cnc(N)s3)C2SC1 (stereo not given) | 0.5 µg/mL (≈ 0.716 µM) | 2 µg/mL (≈ 2.86 µM) | 0.25 µg/mL (≈ 0.358 µM) | 0.5 µg/mL (≈ 0.716 µM) | 1 µg/mL (≈ 1.43 µM) | 8 µg/mL (≈ 11.4 µM) | 16 µg/mL (≈ 22.9 µM) | 8 µg/mL (≈ 11.4 µM) | 0.03 µg/mL (≈ 0.0429 µM) | 0.5 µg/mL (≈ 0.716 µM) | 0.06 µg/mL (≈ 0.0859 µM) | 0.06 µg/mL (≈ 0.0859 µM)
10 | Cn1cn[n+]2c(SCC3=C(C(=O)[O-])N4C(=O)C(NC(=O)/C(=N\OC(C)(C)C(=O)O)c5cnc(N)s5)C4SC3)nc(N)cc12 (stereo not given) | 0.25 µg/mL (≈ 0.385 µM) | 1 µg/mL (≈ 1.54 µM) | 0.06 µg/mL (≈ 0.0925 µM) | 0.06 µg/mL (≈ 0.0925 µM) | 1 µg/mL (≈ 1.54 µM) | 8 µg/mL (≈ 12.3 µM) | 4 µg/mL (≈ 6.17 µM) | 2 µg/mL (≈ 3.08 µM) | 0.02 µg/mL (≈ 0.0308 µM) | 0.25 µg/mL (≈ 0.385 µM) | 0.06 µg/mL (≈ 0.0925 µM) | 0.13 µg/mL (≈ 0.2 µM)
